Measurements gathered from unrelated publications.
RPS6KA5: Ribosomal protein S6 kinase alpha-5 (RPS6KA5, Homo sapiens, UniProt O75582)
RPS6KA5 N-terminal kinase domain: Ribosomal protein S6 kinase alpha-5, N-terminal kinase domain (RPS6KA5, Homo sapiens, UniProt O75582)
RPS6KA5 C-terminal kinase domain: Ribosomal protein S6 kinase alpha-5, C-terminal kinase domain (RPS6KA5, Homo sapiens, UniProt O75582)

| SMILES | target | read-out | mode | method | tested at | quantity | result |
| --- | --- | --- | --- | --- | --- | --- | --- |
| CNC(=O)c1cc(Oc2ccc(NC(=O)Nc3ccc(Cl)c(C(F)(F)F)c3)cc2)ccn1 | RPS6KA5 | enzyme activity | inhibitor | – | 10 µM | inhibition | 8% |
| COc1cc2ncnc(Nc3ccc(Oc4ccccc4)cc3C)c2cc1OC | RPS6KA5 | enzyme activity | inhibitor | – | 1 µM | inhibition | 2% |
| Cc1ccc(C(=O)Nc2ccc(CN3CCN(C)CC3)c(C(F)(F)F)c2)cc1C#Cc1cnc2cccnn12 | RPS6KA5 | enzyme activity | inhibitor | – | 23.5 nM | remaining activity | 92% |
| CC(C)(O)[C@H]1CC[C@H](Nc2ccc3ncc(-c4cccc(C(F)(F)F)c4)n3n2)CC1 | RPS6KA5 | enzyme activity | inhibitor | – | 1 µM | remaining activity | 98.9% |
| CC(C)(C)c1nc2c(s1)c1nc(N)ncc1c1ccc(NS(=O)(=O)c3c(F)cccc3F)c(F)c12 | RPS6KA5 | enzyme activity | inhibitor | radiometric | 1 µM | remaining activity | 95% |
| Cc1ccc(Nc2nccc(N(C)c3ccc4c(C)n(C)nc4c3)n2)cc1S(N)(=O)=O | RPS6KA5 | enzyme activity | inhibitor | – | 10 µM | inhibition | 36% |
| COc1ccc2cc(OCC3(C(=O)O)CN(C(=O)c4ccc(F)cc4)C3)ccc2c1 | RPS6KA5 N-terminal kinase domain | cell-free assay | – | competition with immobilised ligand | 1 µM | remaining binding | 100% |
| CNCc1ccc(-c2cc(-c3nc(-c4ccc(S(=O)(=O)C(C)C)cc4)cnc3N)on2)cc1 | RPS6KA5 | enzyme activity | inhibitor | – | 0.4 µM | inhibition | 0% |
| COc1cc2c(N3CCN(C(=O)Nc4ccc(OC(C)C)cc4)CC3)ncnc2cc1OCCCN1CCCCC1 | RPS6KA5 | cell-free assay | – | – | 0.5 µM | remaining signal | 109% |
| C[C@H](c1cccc(C#N)c1)n1cc(Cl)cc(C(N)=O)c1=N | RPS6KA5 C-terminal kinase domain | cell-free assay | – | competition with immobilised ligand | 1 µM | remaining binding | 68% |
| Oc1cccc(-c2nc(N3CCOCC3)c3oc4ncccc4c3n2)c1 | RPS6KA5 | cell-free assay | – | – | 0.5 µM | remaining signal | 86.5% |
| CNC(=O)c1ccc(Nc2ncc(C(F)(F)F)c(NCc3nccnc3N(C)S(C)(=O)=O)n2)cc1 | RPS6KA5 N-terminal kinase domain | cell-free assay | – | competition with immobilised ligand | 0.1 µM | remaining binding | 81% |
| Nc1ncnc2occ(-c3ccc(NC(=O)Nc4cc(C(F)(F)F)ccc4F)cc3)c12 | RPS6KA5 C-terminal kinase domain | cell-free assay | inhibitor | – | 20 µM | remaining signal | 23% |
| FC(F)c1nc2ccccc2n1-c1nc(N2CCOCC2)nc(N2CCOCC2)n1 | RPS6KA5 | enzyme activity | inhibitor | – | 10 µM | remaining activity | 89% |
| N#CC1(c2ccccn2)CCN(Cc2cc(C(=O)N3CCCC3)c(=O)n3ccccc23)CC1 | RPS6KA5 N-terminal kinase domain | cell-free assay | – | competition with immobilised ligand | 1 µM | remaining binding | 88% |
| Oc1cccc(-c2nc(N3CCOCC3)c3oc4ncccc4c3n2)c1 | RPS6KA5 | enzyme activity | inhibitor | – | 10 µM | remaining activity | 105% |

| SMILES | target | read-out | mode | method | tested at | quantity | result |
| --- | --- | --- | --- | --- | --- | --- | --- |
| N#CCCc1ccc2c(c1)-c1[nH]c3ccc([N+](=O)[O-])cc3c1CC(=O)N2 | RPS6KA5 | cell-free assay | – | – | 0.5 µM | remaining signal | 94.2% |
| Cc1cnc(NC2CCOCC2)nc1-n1cnc(C(=O)NC(CN)c2cc(F)cc(Cl)c2)c1 (stereo not shown) | RPS6KA5 | enzyme activity | inhibitor | radiometric | 1 µM | remaining activity | 74% |
| CC(C)(C)C(=O)c1sc(NC2CCCCC2)nc1N | RPS6KA5 | enzyme activity | inhibitor | – | 10 µM | remaining activity | 102% |
| COc1cc(Nc2cnc(C#N)c(O[C@H](C)CN(C)C)n2)ncc1-c1cnn(C)c1 | RPS6KA5 | enzyme activity | inhibitor | radiometric | 1 µM | remaining activity | 86% |
| CCN(CC)CCNC(=O)c1c(C)[nH]c(/C=C2\C(=O)Nc3ccc(F)cc32)c1C | RPS6KA5 | cell-free assay | – | – | 0.5 µM | remaining signal | 60.1% |
| CCCS(=O)(=O)Nc1ccc(F)c(C(=O)c2c[nH]c3ncc(-c4ccc(Cl)cc4)cc23)c1F | RPS6KA5 | enzyme activity | inhibitor | – | 1 µM | inhibition | < 10% |
| Oc1ccc(-c2nc(-c3ccncc3)c(-c3ccc(F)cc3)[nH]2)cc1 | RPS6KA5 | cell-free assay | – | – | 0.5 µM | remaining signal | 107% |
| O=C(NC[C@@H]1[C@H]2CN(C(=O)OCc3cc(C(F)(F)F)cc(C(F)(F)F)c3)C[C@@H]12)c1ccc2[nH]nnc2c1 | RPS6KA5 N-terminal kinase domain | cell-free assay | – | competition with immobilised ligand | 1 µM | remaining binding | 100% |
| Nc1nc(NC2CCCCC2)sc1C(=O)c1ccccc1 | RPS6KA5 | enzyme activity | inhibitor | – | 10 µM | remaining activity | 122% |
| COc1cc(-c2cn(C3CCc4c(F)cccc4N(CC(F)(F)F)C3=O)nn2)ccc1-n1cnc(C)c1 (stereo not shown) | RPS6KA5 N-terminal kinase domain | cell-free assay | – | competition with immobilised ligand | 1 µM | remaining binding | 100% |
| Cc1ccc(C(=O)NCc2ccsc2)cc1C#Cc1cn(C(C)C)c2ncnc(N)c12 | RPS6KA5 | enzyme activity | inhibitor | – | 1 µM | activity vs control | 104% |
| O=C(N[C@H]1CCCCC/C=C\C2C[C@@]2(C(=O)O)NC(=O)[C@@H]2C[C@@H](Oc3ccncc3)CN2C1=O)OC1CCCC1 (stereo partly shown) | RPS6KA5 C-terminal kinase domain | binding | – | competition with immobilised ligand | 1 µM | remaining binding | 78% |
| O=C(Nc1cnn(-c2csc(C(=O)NC3COC3)c2)c1)Nc1ccccc1Cl | RPS6KA5 | enzyme activity | inhibitor | – | 5 µM | remaining activity | 89.5% |
| CCS(=O)(=O)c1cc2cc(C[C@](O)(CC(C)(C)c3ccc(F)cc3C(N)=O)C(F)(F)F)[nH]c2cn1 | RPS6KA5 C-terminal kinase domain | cell-free assay | – | competition with immobilised ligand | 1 µM | remaining binding | 100% |
| Cc1ccc(NC(=O)c2ccc(C)c(C(F)(F)F)c2)cc1C#Cc1nn(C2CCC(O)CC2)c2ncnc(N)c12 (stereo not shown) | RPS6KA5 | cell-free assay | – | – | 10 µM | remaining signal | 95% |
